Measurements from ChEMBL document CHEMBL1156657, “Structures and absolute configurations of sulfate-conjugated triterpenoids including an antifungal chemical defense of the green macroalga Tydemania expeditionis” (J Nat Prod, 2008).

Key:
[1] = test system: PC-3; experiment: Antitumor activity against human PC3 cells after 72 hrs by MTT assay; assay type: functional, cell-based; conditions: PC-3, 72 h
How it was run: (§1)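 Cells seeded in 96-well plates; compounds added 24 h after seeding and left on for 72 h. Viable cells read spectrophotometrically after MTS tetrazolium staining, with dye conversion taken as proportional to live cells. IC50 for each cell line derived from dose–response curves.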

[2] = test system: MDA-MB-468; experiment: Antitumor activity against human MDA-MB-468 cells after 72 hrs by MTT assay; assay type: functional, cell-based; conditions: MDA-MB-468, 72 h; how it was run: as §1
[3] = Antitumor activity against human A2780/DDP-S cells after 72 hrs by MTT assay; assay type: functional, cell-based; conditions: A2780, 72 h; how it was run: as §1
[4] = test system: NCI-H446; experiment: Antitumor activity against human NCI-H446 cells after 72 hrs by MTT assay; assay type: functional, cell-based; conditions: NCI-H446, 72 h; how it was run: as §1
[5] = test system: BT-549; experiment: Antitumor activity against human BT549 cells after 72 hrs by MTT assay; assay type: functional, cell-based; conditions: BT-549, 72 h; how it was run: as §1
[6] = test system: DU-4475; experiment: Antitumor activity against human DU4475 cells after 72 hrs by MTT assay; assay type: functional, cell-based; conditions: DU-4475, 72 h
[7] = Antitumor activity against human LNCaP-FGC cells after 72 hrs by MTT assay; assay type: functional, cell-based; conditions: LNCaP-Clone-FGC; how it was run: as §1
[8] = test system: DU-145; experiment: Antitumor activity against human Du145 cells after 72 hrs by MTT assay; assay type: functional, cell-based; conditions: DU-145, 72 h; how it was run: as §1
[9] = test system: MDA-MB-231; experiment: Antitumor activity against human MDA-MB-231 cells after 72 hrs by MTT assay; assay type: functional, cell-based; conditions: MDA-MB-231, 72 h; how it was run: as §1
[10] = test system: CCRF-CEM; experiment: Antitumor activity against human CCRF-CEM cells after 72 hrs by MTT assay; assay type: functional, cell-based; how it was run: as §1
[11] = test system: SHP77; experiment: Antitumor activity against human SHP77 cells after 72 hrs by MTT assay; assay type: functional, cell-based; conditions: SHP77, 72 h; how it was run: as §1
[12] = test system: Rotifers; experiment: Toxicity against Rotifers assessed as feeding at 10 ppm after 45 mins by injestion toxicity assay; assay type: organism-based; conditions: rotifera, in vivo, 0.75 h
[13] = test system: HCT-116; experiment: Antitumor activity against human HCT116 cells after 72 hrs by MTT assay; assay type: functional, cell-based; conditions: HCT-116, 72 h; how it was run: as §1
[14] = test system: Lindra thalassiae; experiment: Antifungal activity against Lindra thalassiae ATCC 56663 after 6 days; assay type: functional, organism-based; conditions: Lindriella thalassiae, ATCC 56663, 144 h
How it was run: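 Growth inhibition of marine fungal pathogen Lindra thalassiae ATCC 56663. IC50 derived from dose–response curves.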

[15] = test system: Lindra thalassiae; experiment: Antifungal activity against Lindra thalassiae ATCC 56663 at 0.67 mg/mL after 6 days; assay type: functional, Lindriella thalassiae

Row | SMILES | IC50 [1] [µM] | IC50 [2] [µM] | IC50 [4] [µM] | IC50 [5] [µM] | IC50 [8] [µM] | IC50 [9] [µM] | IC50 [10] [µM] | IC50 [13] [µM] | IC50 [14] [µM] | IC50 [3] [µM] | IC50 [6] [µM] | IC50 [7] [µM] | IC50 [11] [µM] | Activity [12] [%] | Activity [15] [µg/mL]
1 | CC(C)C[C@H](O)C[C@@H](C)[C@H]1CC[C@@]2(C)[C@@H]3CC[C@H]4[C@](C)(COS(=O)(=O)O)[C@@H](O)CC[C@@]45C[C@@]35CC[C@]12C | – | – | – | – | – | – | – | – | 55 | – | – | – | – | – | –
2 | CC(C)CC(=O)C[C@@H](C)[C@H]1CC[C@@]2(C)C3=C(CC[C@]12C)[C@@]1(C)CC[C@H](OS(=O)(=O)[O-])[C@@](C)(COS(=O)(=O)[O-])[C@@H]1CC3.[Na+].[Na+] | 31 | 31 | 31 | 31 | 31 | 31 | 31 | 31 | – | 31 | 31 | 31 | 31 | 9 | –
3 | CC(C)=CC(=O)C[C@@H](C)[C@H]1CC[C@@]2(C)[C@@H]3CC[C@H]4[C@](C)(CO)[C@@H](OS(=O)(=O)[O-])CC[C@@]45C[C@@]35CC[C@]12C.[Na+] | 6 | 6 | 6 | 6 | 6 | 6 | 6 | 6 | – | 6 | 6 | 6 | 6 | 9 | –
4 | CC(C)=CC(=O)C[C@@H](C)[C@H]1CC[C@@]2(C)[C@@H]3CC[C@H]4[C@](C)(COS(=O)(=O)[O-])[C@@H](O)CC[C@@]45C[C@@]35CC[C@]12C.[Na+] | 6 | 6 | 6 | 6 | 6 | 6 | 6 | 6 | – | 6 | 6 | 6 | 6 | 9 | –
5 | CC(C)C[C@H](O)C[C@@H](C)[C@H]1CC[C@@]2(C)[C@@H]3CC[C@H]4[C@](C)(CO)[C@@H](OS(=O)(=O)O)CC[C@@]45C[C@@]35CC[C@]12C | – | – | – | – | – | – | – | – | 30 | – | – | – | – | – | –
6 | CC(C)=CC(=O)C[C@@H](C)[C@H]1CC[C@@]2(C)[C@@H]3CC[C@H]4[C@](C)(CO)[C@@H](O)CC[C@@]45C[C@@]35CC[C@]12C | 6 | 6 | 6 | 6 | 6 | 6 | 6 | 6 | – | 6 | 6 | 6 | 6 | 9 | –

Further lines, with some results ahead:

Row | IC50 [1] [µM] | IC50 [2] [µM] | IC50 [4] [µM] | IC50 [5] [µM] | IC50 [8] [µM] | IC50 [9] [µM] | IC50 [10] [µM] | IC50 [13] [µM] | IC50 [14] [µM] | SMILES | IC50 [3] [µM] | IC50 [6] [µM] | IC50 [7] [µM] | IC50 [11] [µM] | Activity [12] [%] | Activity [15] [µg/mL]
7 | 31 | 31 | 31 | 31 | 31 | 31 | 31 | 31 | – | CC(C)=CC(=O)C[C@@H](C)[C@H]1CC[C@@]2(C)[C@@H]3CC[C@H]4[C@](C)(COS(=O)(=O)[O-])[C@@H](OS(=O)(=O)[O-])CC[C@@]45C[C@@]35CC[C@]12C.[Na+].[Na+] | 31 | 31 | 31 | 31 | 9 | –
8 | 31 | 31 | 31 | 31 | 31 | 31 | 31 | 31 | 26 | CC(C)C[C@H](O)C[C@@H](C)[C@H]1CC[C@@]2(C)[C@@H]3CC[C@H]4[C@](C)(COS(=O)(=O)[O-])[C@@H](OS(=O)(=O)[O-])CC[C@@]45C[C@@]35CC[C@]12C.[Na+].[Na+] | 31 | 31 | 31 | 31 | 9 | 670
9 | 31 | 31 | 31 | 31 | 31 | 31 | 31 | 31 | – | CC(C)CC(=O)C[C@@H](C)[C@H]1CC[C@@]2(C)[C@@H]3CC[C@H]4[C@](C)(COS(=O)(=O)[O-])[C@@H](OS(=O)(=O)[O-])CC[C@@]45C[C@@]35CC[C@]12C.[Na+].[Na+] | 31 | 31 | 31 | 31 | 9 | –
